According to ChEMBL document CHEMBL4330143, “Maximizing ER-α Degradation Maximizes Activity in a Tamoxifen-Resistant Breast Cancer Model: Identification of GDC-0927” (ACS Med Chem Lett, 2019):
The source made the active and inactive calls. No cut-off for these calls is given here.

Tests used:
[1] = Oral bioavailability in rat at 10 mg/kg daily for 3 days measured on day 3 post last dose; format: ADME, organism-based; conditions: in vivo
[2] = target: T1, Progesterone receptor (Homo sapiens) (UniProt P06401); assay: Agonist activity at PR-A (unknown origin) by transcriptional reporter assay
T1 sequence (whole entry): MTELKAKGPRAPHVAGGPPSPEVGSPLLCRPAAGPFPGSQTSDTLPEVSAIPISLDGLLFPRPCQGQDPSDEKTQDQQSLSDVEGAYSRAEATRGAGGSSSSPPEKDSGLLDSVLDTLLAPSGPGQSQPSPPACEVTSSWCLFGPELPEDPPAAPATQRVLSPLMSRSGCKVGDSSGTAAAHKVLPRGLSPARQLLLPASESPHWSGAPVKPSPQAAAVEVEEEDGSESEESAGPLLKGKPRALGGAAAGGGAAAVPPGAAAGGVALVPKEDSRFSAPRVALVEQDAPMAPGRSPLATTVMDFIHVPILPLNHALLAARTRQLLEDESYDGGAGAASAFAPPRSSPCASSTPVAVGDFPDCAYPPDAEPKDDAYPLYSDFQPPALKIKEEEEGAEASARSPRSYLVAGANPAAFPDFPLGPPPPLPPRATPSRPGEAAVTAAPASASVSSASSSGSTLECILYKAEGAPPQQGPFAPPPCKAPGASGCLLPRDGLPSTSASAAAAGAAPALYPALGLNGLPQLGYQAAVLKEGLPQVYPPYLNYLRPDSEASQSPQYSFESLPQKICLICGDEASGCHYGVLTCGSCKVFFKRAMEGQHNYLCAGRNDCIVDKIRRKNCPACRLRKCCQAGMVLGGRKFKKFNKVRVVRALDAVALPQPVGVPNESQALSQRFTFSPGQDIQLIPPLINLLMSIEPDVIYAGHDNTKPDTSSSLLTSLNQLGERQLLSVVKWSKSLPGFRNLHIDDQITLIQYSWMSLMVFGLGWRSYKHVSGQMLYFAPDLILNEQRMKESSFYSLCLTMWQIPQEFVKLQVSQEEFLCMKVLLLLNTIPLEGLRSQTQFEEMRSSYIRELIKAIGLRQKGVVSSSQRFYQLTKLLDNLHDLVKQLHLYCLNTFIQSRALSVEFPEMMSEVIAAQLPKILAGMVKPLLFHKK

[3] = target: T1, Progesterone receptor (Homo sapiens); assay: Antagonist activity at PR-B (unknown origin) by transcriptional reporter assay
[4] = AUC in rat at 10 mg/kg, po daily for 3 days measured on day 3 post last dose; format: ADME, organism-based; conditions: in vivo
[5] = target: T2, Mineralocorticoid receptor (Homo sapiens) (UniProt P08235); assay: Antagonist activity at MR (unknown origin) by transcriptional reporter assay
T2 sequence (whole entry): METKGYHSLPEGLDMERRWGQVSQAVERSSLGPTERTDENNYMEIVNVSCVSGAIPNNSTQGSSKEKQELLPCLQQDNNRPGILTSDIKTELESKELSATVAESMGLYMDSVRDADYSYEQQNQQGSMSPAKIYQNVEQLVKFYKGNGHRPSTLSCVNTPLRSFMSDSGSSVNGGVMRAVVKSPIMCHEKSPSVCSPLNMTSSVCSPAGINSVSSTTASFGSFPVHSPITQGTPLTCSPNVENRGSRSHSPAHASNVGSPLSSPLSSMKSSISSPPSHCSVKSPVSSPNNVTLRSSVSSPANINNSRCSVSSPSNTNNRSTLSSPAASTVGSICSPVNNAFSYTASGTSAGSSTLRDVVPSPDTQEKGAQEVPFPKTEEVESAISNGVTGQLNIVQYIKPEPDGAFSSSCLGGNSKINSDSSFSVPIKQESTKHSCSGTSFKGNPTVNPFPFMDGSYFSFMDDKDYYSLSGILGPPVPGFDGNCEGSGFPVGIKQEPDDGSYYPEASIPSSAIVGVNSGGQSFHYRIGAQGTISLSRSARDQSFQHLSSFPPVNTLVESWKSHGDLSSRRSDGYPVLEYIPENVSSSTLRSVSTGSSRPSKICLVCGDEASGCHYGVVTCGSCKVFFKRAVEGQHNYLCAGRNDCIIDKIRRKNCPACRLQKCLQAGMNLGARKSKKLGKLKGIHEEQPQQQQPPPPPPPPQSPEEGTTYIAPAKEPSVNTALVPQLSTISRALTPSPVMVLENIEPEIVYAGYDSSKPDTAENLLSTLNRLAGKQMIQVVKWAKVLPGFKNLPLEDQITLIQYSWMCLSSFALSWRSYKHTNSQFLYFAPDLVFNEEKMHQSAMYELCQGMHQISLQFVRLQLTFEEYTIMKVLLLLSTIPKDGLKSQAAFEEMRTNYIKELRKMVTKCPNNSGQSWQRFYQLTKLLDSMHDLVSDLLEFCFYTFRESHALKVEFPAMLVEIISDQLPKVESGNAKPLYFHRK

[6] = tested on: Mus musculus; assay: In vivo induction of ERalpha degradation in tumor of nude mouse xenografted with tamoxifen-resistant human MCF7 cells at 100 mg/kg, po daily for 28 days measured on day 28 post last dose; format: functional, organism-based
Procedure, shortened: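 Tamoxifen-resistant MCF-7 tumours grown subcutaneously in mice, with estradiol supplied from subcutaneous 0.72 mg estradiol pellets.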

[7] = target: Cytochrome P450 2D6 (Homo sapiens, UniProt P10635); assay: Competitive inhibition of CYP2D6 (unknown origin); format: ADME
[8] = target: Cytochrome P450 3A4 (Homo sapiens, UniProt P08684); assay: Competitive inhibition of CYP3A4 (unknown origin); format: ADME
[9] = target: T3, Cytochrome P450 2C8 (Homo sapiens, UniProt P10632); assay: Inhibition of CYP2C8 (unknown origin); format: ADME
T3 sequence (P10632 whole entry): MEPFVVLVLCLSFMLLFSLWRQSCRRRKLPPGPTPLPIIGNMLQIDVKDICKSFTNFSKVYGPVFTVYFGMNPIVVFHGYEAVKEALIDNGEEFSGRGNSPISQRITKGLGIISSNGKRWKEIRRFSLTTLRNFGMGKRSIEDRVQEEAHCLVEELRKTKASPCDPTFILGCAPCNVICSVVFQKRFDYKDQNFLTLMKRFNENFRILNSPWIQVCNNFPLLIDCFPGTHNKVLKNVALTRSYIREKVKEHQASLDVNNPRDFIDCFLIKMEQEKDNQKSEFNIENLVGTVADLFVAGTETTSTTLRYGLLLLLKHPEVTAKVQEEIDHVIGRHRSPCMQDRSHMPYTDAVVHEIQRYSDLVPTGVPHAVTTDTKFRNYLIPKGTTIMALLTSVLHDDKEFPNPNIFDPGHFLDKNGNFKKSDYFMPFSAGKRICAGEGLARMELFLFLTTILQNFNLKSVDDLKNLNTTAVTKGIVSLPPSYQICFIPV

Sequence of Cytochrome P450 2D6 (P10635 whole entry): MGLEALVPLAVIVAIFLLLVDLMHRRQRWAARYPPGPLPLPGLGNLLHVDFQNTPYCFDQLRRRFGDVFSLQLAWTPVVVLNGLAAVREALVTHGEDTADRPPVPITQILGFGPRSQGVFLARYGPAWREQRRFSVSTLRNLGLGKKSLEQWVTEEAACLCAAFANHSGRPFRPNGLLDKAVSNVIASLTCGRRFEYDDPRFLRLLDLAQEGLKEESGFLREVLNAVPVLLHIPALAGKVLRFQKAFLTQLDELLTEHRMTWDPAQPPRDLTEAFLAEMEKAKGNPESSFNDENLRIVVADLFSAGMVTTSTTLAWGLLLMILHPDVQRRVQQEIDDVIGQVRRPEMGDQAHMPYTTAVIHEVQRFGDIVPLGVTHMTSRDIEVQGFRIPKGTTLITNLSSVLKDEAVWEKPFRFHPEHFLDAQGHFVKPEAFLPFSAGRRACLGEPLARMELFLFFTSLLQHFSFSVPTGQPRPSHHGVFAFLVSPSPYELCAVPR
Sequence of Cytochrome P450 3A4 (P08684 whole entry): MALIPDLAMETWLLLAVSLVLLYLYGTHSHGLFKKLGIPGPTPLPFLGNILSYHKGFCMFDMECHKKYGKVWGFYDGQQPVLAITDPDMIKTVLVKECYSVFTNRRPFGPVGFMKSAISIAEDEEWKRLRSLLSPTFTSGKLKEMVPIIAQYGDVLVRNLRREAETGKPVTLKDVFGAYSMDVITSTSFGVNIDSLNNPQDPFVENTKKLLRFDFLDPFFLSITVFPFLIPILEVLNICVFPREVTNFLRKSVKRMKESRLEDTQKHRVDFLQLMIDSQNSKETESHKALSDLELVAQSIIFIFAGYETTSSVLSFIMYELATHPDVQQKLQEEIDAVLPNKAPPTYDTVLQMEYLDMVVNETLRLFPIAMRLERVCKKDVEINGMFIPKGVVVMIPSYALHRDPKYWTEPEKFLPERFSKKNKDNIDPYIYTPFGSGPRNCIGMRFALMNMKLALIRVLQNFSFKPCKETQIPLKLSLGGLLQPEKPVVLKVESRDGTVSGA

CC1=C(c2cccc(O)c2)[C@H](c2ccc(OCCN3CC(CF)C3)cc2)Oc2ccc(O)cc21
bioavailability [1]: 10%
Activity [2]: inactive
inhibition [3]: inactive
AUC at 72 h [4]: 160 ng·h/mL
inhibition [5]: inactive
Activity [6]: Active
IC50 [7]: > 10 µM
IC50 [8]: > 10 µM
IC50 [9]: 3 µM
